Screening data: PubChem BioAssay, Broad Institute
The list is not random: actives were taken first. Their share in the collection is about 2.1%.
Xi reactivation = activators of X-chromosome reactivation in mouse fibroblasts. XiGFP mouse fibroblasts, % GFP-positive cells imaging, 3 d; cells co-treated with 5-aza-dC sensitizer; scaled so ellipticine positive control = 100%. activation, % at 7.58 µM. hit rate 0.055% among 360,000. AID 743238;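 active means mean normalized replicate activation at least 10% and every replicate at or above 10%; inconclusive means only one of the two criteria met; inactive means mean below 10% and not all replicates reach 10%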;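 further: 0% = median of on-plate neutral control wells and 100% = ellipticine 6 µM median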
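System: XiGFP fibroblasts, SV40-immortalized. Medium: DMEM plus 5-aza-dC sensitizer. Doses: single point. Timing: 3 d treatment, 15 min room-temperature fixation. Control set: ellipticine 6 µM.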
PGC1a acetyl inh = modulators of PGC1a acetylation; U2OS PGC1a acetylation, AlphaScreen anti-acetyl-lysine; with virally co-expressed GCN5 acetyltransferase; inhibition, % at 15.6 µM; hit rate 0.17% among 350,000; AID 651687;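 active means every replicate shows inhibition of at least 40%; inconclusive means mean inhibition at least 40% but some replicate below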;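 further: 0% = neutral control wells and 100% = positive control wells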
INS-1E GSIS act = GLuc luminescence reporter in INS-1E cells, primary screen for activators of glucose-dependent secretion of insulin | activation, % at 16.6 µM | hit rate 0.61% among 370,000 | INS-1E GLuc reporter insulin secretion, 2-3 h | AID 743287;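 active means lowest replicate activation of at least 40%, so every replicate reaches that level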;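 further: 0% = median of neutral control wells and 100% = median of IBMX positive control wells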
PAX8 inh HTS = lowers PAX8-driven luciferase in RMG-I cells | RMG-I TPO-luciferase reporter, SteadyGlo, 24 h | inhibition, % at 12.6 µM | hit rate 1.2% among 360,000 | AID 652154;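 active means mean replicate inhibition at least 60% with every replicate also reaching 60%; inconclusive means only one of the two criteria is met; inactive means mean below 60% and not all replicates reaching 60%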;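 further: luciferase light reporting Pax8 driven TPO promoter activity; plate controls were median of neutral control wells for no effect and mitoxantrone controls for full effect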
MLL AF4-AF9 inh = inhibitors of human MLL-AF4/AF9 interaction; AlphaScreen, biotin-AF4 peptide binding to FLAG-AF9; P42568; AID 651704; hit rate 0.47% among 350,000; inhibition, % at 10 µM;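 active means every replicate reaching a set inhibition limit, whatever the replicate mean, cut at about 25% in these data; inconclusive means mean inhibition reaches that limit but some replicates miss it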;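 further: 0% = plate neutral control median and 100% = total signal loss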
Target sequence (P42568 whole entry, looked up): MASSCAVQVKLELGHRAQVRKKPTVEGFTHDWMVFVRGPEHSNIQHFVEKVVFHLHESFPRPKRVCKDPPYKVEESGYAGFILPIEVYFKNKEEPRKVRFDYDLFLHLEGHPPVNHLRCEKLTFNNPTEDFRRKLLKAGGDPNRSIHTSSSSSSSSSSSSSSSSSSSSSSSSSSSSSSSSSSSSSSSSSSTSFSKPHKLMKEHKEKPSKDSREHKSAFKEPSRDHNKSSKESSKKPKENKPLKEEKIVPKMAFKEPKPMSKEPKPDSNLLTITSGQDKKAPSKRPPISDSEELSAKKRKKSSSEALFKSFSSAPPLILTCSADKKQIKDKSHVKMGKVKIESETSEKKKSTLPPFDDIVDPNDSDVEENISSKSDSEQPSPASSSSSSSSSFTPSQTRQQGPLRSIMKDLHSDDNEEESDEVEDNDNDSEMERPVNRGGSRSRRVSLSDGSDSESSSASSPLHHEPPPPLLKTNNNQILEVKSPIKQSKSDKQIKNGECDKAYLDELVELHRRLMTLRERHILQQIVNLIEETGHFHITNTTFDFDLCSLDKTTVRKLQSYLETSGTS
EWS-Fli inh = inhibitors of EWS/Fli oncoprotein transcriptional activity; inhibition, % at 12.6 µM; A673 NR0B1-luciferase reporter, viability-normalised; hit rate 0.67% among 350,000; AID 651661;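 active means mean inhibition of at least 50% after viability correction, with every replicate also passing that limit; inconclusive means mean reaches 50% but only one of two replicates passes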;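 further: firefly luciferase signal divided by Alamar Blue viability fluorescence both relative to DMSO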
Starred values were filed as active, the others as inactive; ? = inconclusive; . = no result given.

SMILES	Xi reactivation	PGC1a acetyl inh	INS-1E GSIS act	PAX8 inh HTS	MLL AF4-AF9 inh	EWS-Fli inh
CCCNC(=O)N1C[C@H](C)[C@@H](OC)CN(C)C(=O)c2cc(NC(=O)CC)ccc2OC[C@@H]1C	0.1	1.3	4.1	-12.7	-1.4	-5.4
Cc1ccc(CNc2nc(NCc3ccccc3)nc3ccsc23)c(C)c1	-0.1	10.2	195.7*	21.6	3.6	20.2
C[C@@H]1CCCCO[C@@H](CN(C)C(=O)Nc2ccc(F)cc2)[C@@H](C)CN([C@H](C)CO)C(=O)c2cc(NS(=O)(=O)c3ccc(Cl)cc3)ccc2O1	0.2	11.1	-0.1	9.2	-4.8	-4.6
COc1cccc(-c2cc(C(=O)Nc3ccccc3)c3ccccc3n2)c1	0.2	4.9	-0.5	-5.7	-1.0	0.6
C[C@@H]1CN([C@H](C)CO)C(=O)c2cc(C#CCN(C)C)cnc2O[C@H]1CN(C)C(=O)Nc1cccc(F)c1	0.0	-10.5	7.1	.	0.2	2.7
Nc1nc(=S)c2ncn(C3OC(CO)C(O)C3O)c2[nH]1 (centres undefined)	-0.1	4.4	-1.9	24.6	-2.3	12.1
COc1ccc(CCC(=O)Nc2ccc(C)c(S(=O)(=O)N(C)C)c2)cc1OC	0.1	.	-1.7	17.0	.	.
CCOc1cc(N2CCOCC2)c(OCC)cc1NC(=O)COC(=O)c1cc2ccccc2cc1O	-0.1	.	141.5*	3.4	.	.
COC(=O)C1=CN(c2ccc(OC)cc2OC)C(N)=C(C#N)C1c1ccccc1F (centres undefined)	2.4	.	-11.3	22.1	-3.5	52.5*
C[C@@H]1CN([C@@H](C)CO)C(=O)c2cccc(NC(=O)c3ccncc3)c2O[C@H]1CN(C)S(=O)(=O)c1cccs1	0.2	-4.1	-1.5	.	-0.5	-1.6
CN(C)CC#Cc1ccc([C@H]2[C@H]3CN(CC4CCOCC4)CCCCN3[C@H]2CO)cc1	0.2	8.2	2.5	19.3	-4.2	-11.7
C[C@@H]1CN([C@@H](C)CO)C(=O)c2cc(NC(=O)NC3CCCCC3)ccc2O[C@@H]1CN(C)C(=O)Nc1ccc2c(c1)OCO2	-0.2	-7.0	-22.9	-8.6	3.7	-10.6
Cc1cccc(NC(=O)C2CCN(S(=O)(=O)c3c(C)noc3/C=C/c3ccco3)CC2)n1	0.2	.	-27.1	62.3*	.	.
COc1cccc(C(=O)Nc2ccc3c(c2)C(=O)N(C)[C@H]2CC[C@@H](CC(=O)NCc4ccccc4F)O[C@@H]2CO3)c1	0.3	1.1	-5.4	-5.0	.	-11.6
COc1ccc(-c2csc(NC(=O)CCNC(=O)c3ccco3)n2)cc1OC	0.0	-8.4	16.4	11.4	4.7	-7.7
Cc1ccc(S(=O)(=O)N(C)C[C@H]2Oc3ccc(NC(=O)CCCCCC(=O)Nc4ccccc4N)cc3CC(=O)N([C@@H](C)CO)C[C@@H]2C)cc1	0.1	10.4	-0.1	-21.6	0.8	-8.3
Cc1ccc(Cl)c2c(N=Nc3ccccc3)c(O)[nH]c12	26.7*	14.4	18.6	-93.1	1.3	-101.9
